≈ marks a conversion by molar mass, not a printed value.
Columns and labels:
Type in all cases: functional
Staphylococcus aureus [1] = experiment: Antibacterial activity against erythromycin-susceptible Staphylococcus aureus by agar microdilution method
Method in brief: (§1)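 Strains from an in-house culture collection (Pliva Research Institute). MIC determined by agar microdilution following NCCLS standards and reported in μg/mL. Erythromycin-susceptible strains are listed as Ery-S; the panel also includes inducibly resistant (iMLS), constitutively resistant (MLSB) and efflux-resistant (M) strains.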

Staphylococcus aureus [2] = experiment: Antibacterial activity against macrolide lincosamide- streptogramin B inducibly-resistant Staphylococcus aureus by agar microdilution method
Method in brief: (§2)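 Agar microdilution MIC following NCCLS standards; strains taken from the Pliva Research Institute culture collection. Panel grouped by phenotype: erythromycin-susceptible, inducibly MLS-resistant (iMLS), constitutively MLSB-resistant and efflux-resistant (M). Azithromycin, telithromycin and cethromycin tested alongside as references. MIC reported in μg/mL.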

Staphylococcus aureus [3] = experiment: Antibacterial activity against macrolide lincosamide- streptogramin B-resistant Staphylococcus aureus by agar microdilution method; method in brief: as §2
Streptococcus pneumoniae [4] = experiment: Antibacterial activity against erythromycin-susceptible Streptococcus pneumoniae by agar microdilution method; method in brief: as §1
Streptococcus pneumoniae [5] = experiment: Antibacterial activity against macrolide lincosamide- streptogramin B inducibly-resistant Streptococcus pneumoniae by agar microdilution method; method in brief: as §2
Streptococcus pneumoniae [6] = experiment: Antibacterial activity against efflux-resistant Streptococcus pneumoniae by agar microdilution method; method in brief: as §2
Streptococcus pyogenes [7] = experiment: Antibacterial activity against erythromycin-susceptible Streptococcus pyogenes by agar microdilution method; method in brief: as §1
Streptococcus pyogenes [8] = experiment: Antibacterial activity against macrolide lincosamide- streptogramin B inducibly-resistant Streptococcus pyogenes by agar microdilution method; method in brief: as §2
Streptococcus pyogenes [9] = experiment: Antibacterial activity against efflux-resistant Streptococcus pyogenes by agar microdilution method; method in brief: as §2
Haemophilus influenzae = experiment: Antibacterial activity against Haemophilus influenzae by agar microdilution method; method in brief: as §1

With `CC[C@H]1OC(=O)[C@H](C)C(=O)[C@H](C)[C@@H](O[C@@H]2O[C@H](C)C[C@H](N(C)C)[C@H]2O)[C@](C)(OC)C[C@@H](C)C(=O)[C@H](C)[C@H]2N(CCCCn3cnc(-c4cccnc4)c3)C(=O)O[C@]12C` [TELITHROMYCIN] the MIC (Staphylococcus aureus [1]) was at most 0.125 µg/mL, the MIC (Staphylococcus aureus [2]) was 0.5 µg/mL (≈ 0.616 µM) and the MIC (Staphylococcus aureus [3]) was over 64 µg/mL. It also gave an MIC (Streptococcus pneumoniae [4]) of at most 0.06 µg/mL, an MIC (Streptococcus pneumoniae [5]) of at most 0.125 µg/mL and an MIC (Streptococcus pneumoniae [6]) of 0.5 µg/mL (≈ 0.616 µM). The MIC (Streptococcus pyogenes [7]) was at most 0.06 µg/mL, the MIC (Streptococcus pyogenes [8]) was 4 µg/mL (≈ 4.93 µM) and the MIC (Streptococcus pyogenes [9]) was 0.25 µg/mL (≈ 0.308 µM). For the same compound, the MIC (Haemophilus influenzae) was 2 µg/mL (≈ 2.46 µM).
`CC[C@H]1OC(=O)[C@H](C)[C@@H](O[C@H]2C[C@@](C)(OC)[C@@H](O)[C@H](C)O2)[C@H](C)[C@@H](O[C@@H]2O[C@H](C)C[C@H](N(C)C)[C@H]2O)[C@](C)(O)C[C@@H](C)CN(C)[C@H](C)[C@@H](O)[C@]1(C)O` [AZITHROMYCIN] showed an MIC (Staphylococcus aureus [1]) of 1 µg/mL (≈ 1.34 µM), an MIC (Staphylococcus aureus [2]) of over 64 µg/mL and an MIC (Staphylococcus aureus [3]) of over 64 µg/mL. For the same compound, the MIC (Streptococcus pneumoniae [4]) was at most 0.125 µg/mL, the MIC (Streptococcus pneumoniae [5]) was over 64 µg/mL and the MIC (Streptococcus pneumoniae [6]) was 4 µg/mL (≈ 5.34 µM). It also gave an MIC (Streptococcus pyogenes [7]) of at most 0.125 µg/mL, an MIC (Streptococcus pyogenes [8]) of over 64 µg/mL and an MIC (Streptococcus pyogenes [9]) of 1 µg/mL (≈ 1.34 µM). For the same compound, the MIC (Haemophilus influenzae) was 1 µg/mL (≈ 1.34 µM).
`CC[C@H]1OC(=O)[C@H](C)C(=O)[C@H](C)[C@@H](O[C@@H]2O[C@H](C)C[C@H](N(C)C)[C@H]2O)[C@](C)(OC)C[C@@H](C)C(=O)[C@H](C)[C@H]2C(NC(=O)/C=C/CCc3cnc4ccc(OC)cc4c3)C(=O)O[C@@]21C` (some centres undefined) showed an MIC (Staphylococcus aureus [1]) of 2 µg/mL (≈ 2.31 µM), an MIC (Staphylococcus aureus [2]) of 2 µg/mL (≈ 2.31 µM) and an MIC (Staphylococcus aureus [3]) of over 64 µg/mL. The MIC (Streptococcus pneumoniae [4]) was at most 0.125 µg/mL, the MIC (Streptococcus pneumoniae [5]) was 8 µg/mL (≈ 9.24 µM) and the MIC (Streptococcus pneumoniae [6]) was 4 µg/mL (≈ 4.62 µM). For the same compound, the MIC (Streptococcus pyogenes [7]) was at most 0.125 µg/mL, the MIC (Streptococcus pyogenes [8]) was 0.25 µg/mL (≈ 0.289 µM) and the MIC (Streptococcus pyogenes [9]) was 4 µg/mL (≈ 4.62 µM). The MIC (Haemophilus influenzae) was 1 µg/mL (≈ 1.15 µM).
`CC[C@H]1OC(=O)[C@H](C)C(=O)[C@H](C)[C@@H](O[C@@H]2O[C@H](C)C[C@H](N(C)C)[C@H]2O)[C@](C)(OCC=Cc2cnc3ccccc3c2)C[C@@H](C)C(=O)[C@H](C)[C@H]2NC(=O)O[C@@]21C` [CETHROMYCIN] was tested, and the MIC (Staphylococcus aureus [1]) was at most 0.125 µg/mL, the MIC (Staphylococcus aureus [2]) was 0.25 µg/mL (≈ 0.326 µM) and the MIC (Staphylococcus aureus [3]) was over 64 µg/mL. For the same compound, the MIC (Streptococcus pneumoniae [4]) was at most 0.06 µg/mL, the MIC (Streptococcus pneumoniae [5]) was at most 0.125 µg/mL and the MIC (Streptococcus pyogenes [7]) was at most 0.06 µg/mL. For the same compound, the MIC (Streptococcus pyogenes [8]) was 1 µg/mL (≈ 1.31 µM), the MIC (Streptococcus pyogenes [9]) was at most 0.125 µg/mL and the MIC (Haemophilus influenzae) was 2 µg/mL (≈ 2.61 µM).
Work on `CC[C@H]1OC(=O)[C@H](C)C(=O)[C@H](C)[C@@H](O[C@@H]2O[C@H](C)C[C@H](N(C)C)[C@H]2O)[C@](C)(OC)C[C@@H](C)C(=O)[C@H](C)[C@H]2C(NC(=O)CCc3cnc4ccc(OC)cc4c3)C(=O)O[C@@]21C` (some centres undefined) yielded an MIC (Staphylococcus aureus [1]) of 2 µg/mL (≈ 2.38 µM), an MIC (Staphylococcus aureus [2]) of 1 µg/mL (≈ 1.19 µM) and an MIC (Staphylococcus aureus [3]) of over 64 µg/mL. It also gave an MIC (Streptococcus pneumoniae [4]) of at most 0.125 µg/mL, an MIC (Streptococcus pneumoniae [5]) of 0.5 µg/mL (≈ 0.595 µM) and an MIC (Streptococcus pneumoniae [6]) of 0.5 µg/mL (≈ 0.595 µM). For the same compound, the MIC (Streptococcus pyogenes [7]) was at most 0.125 µg/mL, the MIC (Streptococcus pyogenes [8]) was 0.25 µg/mL (≈ 0.298 µM) and the MIC (Streptococcus pyogenes [9]) was 0.5 µg/mL (≈ 0.595 µM). For the same compound, the MIC (Haemophilus influenzae) was 1 µg/mL (≈ 1.19 µM).
Compound `CC[C@H]1OC(=O)[C@H](C)C(=O)[C@H](C)[C@@H](O[C@@H]2O[C@H](C)C[C@H](N(C)C)[C@H]2O)[C@](C)(OC)C[C@@H](C)C(=O)[C@H](C)[C@H]2C(NC(=O)/C=C/CCc3cnc4c(OC)cccc4c3)C(=O)O[C@@]21C` (some centres undefined) has an MIC (Staphylococcus aureus [1]) of 1 µg/mL (≈ 1.15 µM), an MIC (Staphylococcus aureus [2]) of 1 µg/mL (≈ 1.15 µM) and an MIC (Staphylococcus aureus [3]) of over 64 µg/mL. It also gave an MIC (Streptococcus pneumoniae [4]) of at most 0.125 µg/mL, an MIC (Streptococcus pneumoniae [5]) of 2 µg/mL (≈ 2.31 µM) and an MIC (Streptococcus pneumoniae [6]) of 2 µg/mL (≈ 2.31 µM). The MIC (Streptococcus pyogenes [7]) was at most 0.125 µg/mL, the MIC (Streptococcus pyogenes [8]) was 0.5 µg/mL (≈ 0.577 µM) and the MIC (Streptococcus pyogenes [9]) was 2 µg/mL (≈ 2.31 µM). It also gave an MIC (Haemophilus influenzae) of 1 µg/mL (≈ 1.15 µM).
`CC[C@H]1OC(=O)[C@H](C)C(=O)[C@H](C)[C@@H](O[C@@H]2O[C@H](C)C[C@H](N(C)C)[C@H]2O)[C@](C)(OC)C[C@@H](C)C(=O)[C@H](C)[C@H]2C(NC(=O)CCc3ccc4ccccc4c3)C(=O)O[C@@]21C` (some centres undefined) showed an MIC (Staphylococcus aureus [1]) of 1 µg/mL (≈ 1.24 µM), an MIC (Staphylococcus aureus [2]) of 1 µg/mL (≈ 1.24 µM) and an MIC (Staphylococcus aureus [3]) of over 64 µg/mL. It also gave an MIC (Streptococcus pneumoniae [4]) of at most 0.125 µg/mL, an MIC (Streptococcus pneumoniae [5]) of 2 µg/mL (≈ 2.47 µM) and an MIC (Streptococcus pneumoniae [6]) of 2 µg/mL (≈ 2.47 µM). It also gave an MIC (Streptococcus pyogenes [7]) of at most 0.125 µg/mL, an MIC (Streptococcus pyogenes [8]) of 4 µg/mL (≈ 4.94 µM) and an MIC (Streptococcus pyogenes [9]) of 8 µg/mL (≈ 9.89 µM). For the same compound, the MIC (Haemophilus influenzae) was 2 µg/mL (≈ 2.47 µM).
In the case of `CC[C@H]1OC(=O)[C@H](C)C(=O)[C@H](C)[C@@H](O[C@@H]2O[C@H](C)C[C@H](N(C)C)[C@H]2O)[C@](C)(OC)C[C@@H](C)C(=O)[C@H](C)[C@H]2C(NC(=O)CCCCc3cnc4ccc(OC)cc4c3)C(=O)O[C@@]21C` (some centres undefined), the MIC (Staphylococcus aureus [1]) is reported as 1 µg/mL (≈ 1.15 µM), the MIC (Staphylococcus aureus [2]) is reported as 2 µg/mL (≈ 2.3 µM) and the MIC (Staphylococcus aureus [3]) is reported as over 64 µg/mL. It also gave an MIC (Streptococcus pneumoniae [4]) of at most 0.125 µg/mL, an MIC (Streptococcus pneumoniae [5]) of 4 µg/mL (≈ 4.61 µM) and an MIC (Streptococcus pneumoniae [6]) of 4 µg/mL (≈ 4.61 µM). It also gave an MIC (Streptococcus pyogenes [7]) of at most 0.125 µg/mL, an MIC (Streptococcus pyogenes [8]) of 2 µg/mL (≈ 2.3 µM) and an MIC (Streptococcus pyogenes [9]) of 4 µg/mL (≈ 4.61 µM). For the same compound, the MIC (Haemophilus influenzae) was 8 µg/mL (≈ 9.22 µM).
`CC[C@H]1OC(=O)[C@H](C)C(=O)[C@H](C)[C@@H](O[C@@H]2O[C@H](C)C[C@H](N(C)C)[C@H]2O)[C@](C)(OC)C[C@@H](C)C(=O)[C@H](C)[C@H]2C(NC(=O)CCCCc3cnc4ccccc4c3)C(=O)O[C@@]21C` (some centres undefined) showed an MIC (Staphylococcus aureus [1]) of 1 µg/mL (≈ 1.19 µM), an MIC (Staphylococcus aureus [2]) of 2 µg/mL (≈ 2.39 µM) and an MIC (Staphylococcus aureus [3]) of over 64 µg/mL. It also gave an MIC (Streptococcus pneumoniae [4]) of at most 0.125 µg/mL, an MIC (Streptococcus pneumoniae [5]) of 8 µg/mL (≈ 9.55 µM) and an MIC (Streptococcus pneumoniae [6]) of 4 µg/mL (≈ 4.77 µM). For the same compound, the MIC (Streptococcus pyogenes [7]) was at most 0.125 µg/mL, the MIC (Streptococcus pyogenes [8]) was 8 µg/mL (≈ 9.55 µM) and the MIC (Streptococcus pyogenes [9]) was 16 µg/mL (≈ 19.1 µM). It also gave an MIC (Haemophilus influenzae) of 16 µg/mL (≈ 19.1 µM).

— ChEMBL document CHEMBL3351470, “Synthesis and Structure-Activity Relationships of α-Amino-γ-lactone Ketolides: A Novel Class of Macrolide Antibiotics” (2014)
